From paper PMC10127574 (ACS chemical biology, 2015) come the findings set out here.

Molecules are shown by their SMILES. Where two headings read alike, the source gives them in different places.

Assay [1] concerns the target T1, WT-IDE (Homo sapiens, UniProt P14735).
T1 sequence (P14735 1-1019): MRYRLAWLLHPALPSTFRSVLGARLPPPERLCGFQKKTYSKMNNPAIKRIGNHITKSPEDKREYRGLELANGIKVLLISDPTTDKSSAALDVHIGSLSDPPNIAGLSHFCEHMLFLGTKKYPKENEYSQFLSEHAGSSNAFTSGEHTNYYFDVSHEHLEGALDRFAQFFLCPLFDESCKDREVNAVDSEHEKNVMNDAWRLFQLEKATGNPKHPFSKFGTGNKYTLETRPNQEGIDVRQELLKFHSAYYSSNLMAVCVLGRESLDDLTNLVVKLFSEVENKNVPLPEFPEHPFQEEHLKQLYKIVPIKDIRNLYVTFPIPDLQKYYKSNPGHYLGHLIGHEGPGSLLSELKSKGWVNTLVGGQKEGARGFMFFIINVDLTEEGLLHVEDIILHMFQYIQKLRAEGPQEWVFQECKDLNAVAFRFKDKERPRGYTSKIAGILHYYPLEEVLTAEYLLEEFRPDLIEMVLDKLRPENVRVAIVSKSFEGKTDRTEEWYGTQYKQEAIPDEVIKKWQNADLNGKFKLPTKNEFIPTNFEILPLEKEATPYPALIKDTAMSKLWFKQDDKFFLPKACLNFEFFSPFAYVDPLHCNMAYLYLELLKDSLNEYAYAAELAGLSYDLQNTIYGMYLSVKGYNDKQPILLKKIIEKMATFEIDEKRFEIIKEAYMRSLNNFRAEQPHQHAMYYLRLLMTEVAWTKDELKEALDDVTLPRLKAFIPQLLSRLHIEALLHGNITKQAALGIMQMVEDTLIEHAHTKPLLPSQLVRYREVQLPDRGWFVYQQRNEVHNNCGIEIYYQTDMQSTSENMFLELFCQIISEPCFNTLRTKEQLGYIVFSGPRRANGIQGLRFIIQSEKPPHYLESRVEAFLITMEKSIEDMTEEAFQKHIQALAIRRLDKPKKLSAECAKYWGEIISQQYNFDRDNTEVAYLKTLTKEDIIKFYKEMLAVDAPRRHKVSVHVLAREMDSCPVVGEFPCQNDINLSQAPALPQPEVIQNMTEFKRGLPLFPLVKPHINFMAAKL
Kind of assay: IDE activity in the presence of reducing agents / reversal by DTT. In kind it is biochemical.

In assay [2] the target is T1, WT-IDE. As to the kind of experiment: kinetics of irreversible inhibition. In kind it is biochemical. The conditions noted are these: WT-IDE 2 nM, FRET1 5 μM; rate constant of irreversible step. In short, it runs like this:
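Recombinant WT-IDE (2 nM) and FRET1 substrate (5 μM) were monitored continuously at 3-s intervals, starting immediately after adding inhibitor at several concentrations. Curve fits gave observed rate constants, which were plotted against inhibitor concentration. A hyperbolic fit gave kinhib and KM. LE was taken as ΔG/heavy atoms using KM; SEI as pKM/tPSA/100 Å2.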

Assay [3] concerns the target T2, intracellular pools of IDE (Homo sapiens, UniProt P14735).
T2 sequence (P14735 1-1019): T1 sequence (P14735 1-1019)
Kind of assay: intracellular IDE activity after incubation of intact HEK cells. The assay is classed as cell-based. The conditions noted are these: 10 μM, 36 h. In short, it runs like this: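 Confluent HEK monolayers were exposed 36 h to 10 μM compound or DMSO vehicle, and conditioned medium was collected. Cells were washed 3× in PBS and held 30 min in hypotonic 50 mM Tris-HCl at 4 °C. They were scraped, extruded 3× through a 30G needle and spun 10,000 × g, 10 min, 4 °C. Supernatant activity was assayed by FAßB degradation without or with 1 mM DTT.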

The target in the next assay is T3, extracellular IDE (Homo sapiens, UniProt P14735).
T3 sequence (P14735 1-1019): T1 sequence (P14735 1-1019)
As to the kind of experiment: cell-based IDE activity assay. The conditions noted are these: for activity by hit cutoff criteria: Table 1 screening assays. Put shortly:
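Extracellular IDE secreted by HEK-293 cells, harvested mechanically rather than by trypsin, served as the endogenous enzyme source. Activity was read by fluorescence polarization with fluoresceinated, biotinylated Aß peptide (FAßB) in DTT-free solutions. The primary screen used a nominal compound concentration of 6 μM. Confirmed hits were retested in dose-response format to give apparent IC50.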

Assay [4] deals with T1, WT-IDE. As to the kind of experiment: test for irreversible inhibition by 100-fold dilution. In kind it is biochemical. The settings on record: 100 nM IDE with high inhibitor concentration 30 min, then 100-fold dilution. Put shortly:
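Recombinant WT-IDE activity was measured with FRET1 substrate in DTT-free solutions under three conditions. (1) 1 nM enzyme with "high" inhibitor concentrations. (2) 1 nM enzyme with 100-fold lower concentrations. (3) 100 nM enzyme preincubated 30 min with "high" concentrations, then diluted 100-fold to 1 nM enzyme and "low" inhibitor before assay. Reversible and irreversible reference inhibitors were run alongside.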

Another assay concerns IDE mutant sC812. Kind of assay: inhibition of single-cysteine IDE mutant sC812. The assay is classed as biochemical, human. The conditions noted are these: Figure 3B.
A further assay concerns IDE mutant sC819. Kind of assay: inhibition of single-cysteine IDE mutant sC819. The settings on record: Figure 3B. The assay is classed as biochemical, human.
Assay [5] deals with T4, cysteine-free form of IDE (CF-IDE) (Homo sapiens, UniProt P14735, C819S, form not given).
T4 sequence (P14735 42-1019 C819S): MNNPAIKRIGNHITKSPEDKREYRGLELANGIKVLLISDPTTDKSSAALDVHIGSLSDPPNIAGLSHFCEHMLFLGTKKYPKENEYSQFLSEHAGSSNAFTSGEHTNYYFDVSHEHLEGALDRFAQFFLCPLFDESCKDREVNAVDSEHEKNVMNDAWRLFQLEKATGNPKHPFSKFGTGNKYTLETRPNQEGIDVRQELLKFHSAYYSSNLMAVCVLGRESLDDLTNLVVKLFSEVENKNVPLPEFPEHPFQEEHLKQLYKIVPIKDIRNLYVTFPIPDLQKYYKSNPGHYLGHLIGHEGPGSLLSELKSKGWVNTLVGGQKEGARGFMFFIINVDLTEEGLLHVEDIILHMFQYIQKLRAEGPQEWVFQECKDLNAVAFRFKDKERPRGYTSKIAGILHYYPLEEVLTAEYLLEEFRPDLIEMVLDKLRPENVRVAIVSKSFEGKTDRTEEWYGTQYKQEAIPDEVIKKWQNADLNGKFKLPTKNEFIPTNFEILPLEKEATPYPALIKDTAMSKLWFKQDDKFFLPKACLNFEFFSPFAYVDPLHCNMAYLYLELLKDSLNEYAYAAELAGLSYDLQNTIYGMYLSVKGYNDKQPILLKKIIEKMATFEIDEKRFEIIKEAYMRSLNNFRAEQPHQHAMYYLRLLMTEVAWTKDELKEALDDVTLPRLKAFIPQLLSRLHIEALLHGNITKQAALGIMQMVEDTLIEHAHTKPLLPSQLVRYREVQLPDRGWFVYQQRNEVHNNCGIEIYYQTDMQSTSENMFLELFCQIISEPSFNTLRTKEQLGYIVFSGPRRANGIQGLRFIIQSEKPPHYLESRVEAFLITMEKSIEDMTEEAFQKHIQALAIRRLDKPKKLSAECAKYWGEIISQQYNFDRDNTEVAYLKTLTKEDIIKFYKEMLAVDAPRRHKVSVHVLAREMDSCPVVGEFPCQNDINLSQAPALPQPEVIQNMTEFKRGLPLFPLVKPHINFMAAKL
As to the kind of experiment: IDE activity assay with FRET1 using cysteine-free IDE. In kind it is biochemical. The conditions noted are these: read-out: ki CF-IDE.

The target in assay [6] is T5, recombinant wild-type IDE (WT-IDE) (Homo sapiens, UniProt P14735).
T5 sequence (P14735 1-1019): T1 sequence (P14735 1-1019)
Kind of assay: cell-free IDE activity assay with fluorogenic peptide substrate FRET1. In kind it is biochemical.

[7] abbreviates: read-out: IC50^app cell-based, Table 1, HEK-293 cells, extracellular IDE.
The mark [8] stands for this setting: read-out: IC50^app cell-free, Table 1, WT-IDE, FRET1.

A word on the IC50: it is the concentration that gives 50% inhibition. For orientation: Ki means a dissociation constant, usually derived from enzyme kinetics or from competition with a known ligand.

As for `O=c1c2ccccc2sn1-c1cc(S(=O)(=O)N2CCOCC2)ccc1N1CCOCC1` [Compound 1], the “reversibility of WT-IDE inhibition by treatment with dithiothreitol” value at WT-IDE [1] (DTT treatment, Figure 2E) was “reversible”. Further, the “activity in the presence of excess DTT, ß-mercaptoethanol or reduced glutathione” value on WT-IDE [1] (excess reducing agent, Supplementary Figure S1A) is given as “no activity was detected”. For the same compound, the kinhib on WT-IDE [2] is 2.05 min⁻¹. The “effect on intracellular pools of IDE after prolonged incubation of intact cells” value in [3] was “unaffected”. For the same compound, the IC50 at extracellular IDE (setting [7]) amounted to 1400 nM; at extracellular IDE (read-out: IC50^app cell-based, Table 2) it was 1400 nM; in [6] (read-out: IC50^app against WT-IDE, cell-free), 233 nM; in assay [6] (setting [8]) it was 230 nM. Further, the “reversibility of inhibition in dilution experiments” value at WT-IDE [4] was “irreversible”. In addition, in the assay on IDE mutant sC812, the “inhibition of single-cysteine mutant sC812” value was “no significant effect”. For the same compound, the “inhibition of single-cysteine mutant sC819” value in the assay with IDE mutant sC819 is “strongly inhibited”. The Ki in [5] amounted to 8180 nM.
`O=C(O)c1ccccc1NS(=O)(=O)c1cccc(-n2sc3ccccc3c2=O)c1` [Compound 2]: the IC50 at extracellular IDE (setting [7]) worked out at 2100 nM; in assay [6] (setting [8]), 540 nM.
Regarding `Cc1ccc(-n2sc3ccccc3c2=O)cc1S(=O)(=O)N1CCCCC1` [Compound 3], the IC50 on extracellular IDE (setting [7]) amounted to 4000 nM; in assay [6] (setting [8]), 1030 nM.
Taken in the same sequence, the figures for `O=c1c2ccccc2sn1-c1cc(S(=O)(=O)N2CCOCC2)ccc1N1CCCC1` [Compound 4] were 5600 nM and 1120 nM.
For the compound `CN(C)S(=O)(=O)c1cccc(-n2sc3ccccc3c2=O)c1` [Compound 5], the “activity by hit cutoff criteria” value at extracellular IDE was “inactive”. At extracellular IDE (setting [7]), the IC50 is above 10000 nM.
`O=c1c2ccccc2sn1-c1ccc(S(=O)(=O)N2CCCC2)cc1` [Compound 6]: the “activity by hit cutoff criteria” value at extracellular IDE was “inactive”. The IC50 (on extracellular IDE (setting [7]); in [6] (setting [8])) was above 10000 nM throughout.
In the case of `O=c1c2cc(F)ccc2sn1-c1ccccc1` [Compound 7], the “activity by hit cutoff criteria” value on extracellular IDE was “active”. Further, the IC50 at extracellular IDE (setting [7]) stood at 3900 nM; in assay [6] (setting [8]), 1800 nM.
Regarding `O=c1c2cc(C(F)(F)F)ccc2sn1-c1cc(S(=O)(=O)N2CCOCC2)ccc1N1CCOCC1` [Compound 9, 2-(2-morpholin-4-yl-5-morpholin-4-ylsulfonylphenyl)-5-(trifluoromethyl)-1,2-benzothiazol-3-one], on WT-IDE [2], the kinhib stood at 15.3 min⁻¹. Also, the IC50 against extracellular IDE came out at 120 nM; in [6], 71 nM. Further, the Ki in assay [5] amounted to 7890 nM.
For the compound `CCN1C(=O)C=CC1=O` [NEM, N-ethylmaleimide, reference compound], the “reversibility of inhibition in dilution experiments” value at WT-IDE [4] is given as “irreversible”. The “inhibition of single-cysteine mutant sC812” value in the assay with IDE mutant sC812 is reported as “completely inhibited”. Besides, in the assay with IDE mutant sC819, the “inhibition of single-cysteine mutant sC819” value is “completely inhibited”.
